Reference: ChEMBL document CHEMBL1154792, “chi-Conopeptide pharmacophore development: toward a novel class of norepinephrine transporter inhibitor (Xen2174) for pain” (J Med Chem, 2009)
The source made the active and inactive calls.

Tests used:
COS-7 [1] = test: (§1) Displacement of [3H]nisoxetine from rat NET expressed in COS7 cells; format: cell-based
[2] = molecular target: T1, Sodium-dependent noradrenaline transporter (Homo sapiens, UniProt P23975); test: Displacement of [3H]nisoxetine from human NET expressed in COS7 cells; format: cell-based; conditions: for Activity: COS-7
Method in brief: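 Membranes from COS-7 cells transfected with human NET were incubated with [3H]nisoxetine (4.3 nM) with or without peptide (1 nM to 100 μM, triplicate) for 1 h at RT. Filter-retained radioactivity was counted by liquid scintillation, and values are given as pIC50. Data are means of 2–5 experiments in triplicate; peptide concentration was set by calibrated HPLC at 214 nm.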

Rattus norvegicus [3] = species on record: Rattus norvegicus; test: Toxicity in CCI rat pain model assessed as side effects; format: organism-based; conditions: in vivo
Method in brief: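 Rats with unilateral sciatic chronic constriction injury received a single intrathecal bolus via an implanted cannula 14 days after surgery, with morphine and vehicle as comparators. Compound-related behavioural observations were recorded alongside von Frey paw-withdrawal testing. Three animals per analogue.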

Rattus norvegicus [4] = test: Antiallodynic activity in CCI rat pain model assessed as efficayin ipsilateral hind paw withdrawal threshold at 0.2 nM, iv; format: functional, organism-based
Method in brief: (§2)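 Unilateral chronic constriction injury of the sciatic nerve in rats. At 14 days post-surgery, a single bolus was given via a chronically implanted intrathecal cannula; morphine and vehicle were comparators. Mechanical allodynia was measured with calibrated von Frey filaments as paw withdrawal threshold in the ipsilateral hindpaw, relative to the pre-dose value. Three animals per analogue; dose chosen from NET potency.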

[5] = as §1; format: cell-based; conditions: cos-7
[6] = molecular target: T1, Sodium-dependent noradrenaline transporter; test: Inhibition of human NET expressed in COS7 cells assessed as inhibition of [3H]norepinephrine uptake at 1 uM; format: cell-based; conditions: COS-7
Rattus norvegicus [7] = test: Antiallodynic activity in CCI rat pain model assessed as efficayin ipsilateral hind paw withdrawal threshold at 1 nM, iv after 3 hrs; format: functional, organism-based; method in brief: as §2
COS-7 [8] = test: Inhibition of rat NET expressed in COS7 cells assessed as inhibition of [3H]norepinephrine uptake; format: cell-based
[9] = molecular target: T1, Sodium-dependent noradrenaline transporter; conditions: COS-7

T1 sequence (P23975 whole entry): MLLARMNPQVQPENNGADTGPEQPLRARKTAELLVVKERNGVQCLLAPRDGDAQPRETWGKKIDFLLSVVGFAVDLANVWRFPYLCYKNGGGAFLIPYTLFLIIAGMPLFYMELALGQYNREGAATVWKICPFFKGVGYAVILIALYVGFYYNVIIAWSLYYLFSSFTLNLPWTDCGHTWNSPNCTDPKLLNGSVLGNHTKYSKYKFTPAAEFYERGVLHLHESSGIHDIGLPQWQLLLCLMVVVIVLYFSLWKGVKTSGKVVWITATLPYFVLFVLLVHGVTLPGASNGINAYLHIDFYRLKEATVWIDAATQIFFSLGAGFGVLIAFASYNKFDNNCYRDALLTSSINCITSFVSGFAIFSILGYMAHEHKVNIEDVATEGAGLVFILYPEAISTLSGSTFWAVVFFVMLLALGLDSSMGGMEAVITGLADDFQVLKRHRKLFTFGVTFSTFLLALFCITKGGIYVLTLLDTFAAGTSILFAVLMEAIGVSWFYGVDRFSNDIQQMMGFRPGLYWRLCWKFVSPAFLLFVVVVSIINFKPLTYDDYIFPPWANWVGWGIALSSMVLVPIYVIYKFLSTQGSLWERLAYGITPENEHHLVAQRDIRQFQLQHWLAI

With `CC(C)C[C@@H]1NC(=O)[C@H](CCCCN)NC(=O)[C@H](Cc2ccc(O)cc2)NC(=O)CNC(=O)[C@@H]2CSSC[C@H](NC1=O)C(=O)N[C@@H](Cc1cnc[nH]1)C(=O)N1Cc3ccccc3C[C@H]1C(=O)N[C@H](C(=O)O)CSSC[C@H](NC(=O)[C@@H](NC(=O)CNC(=O)[C@@H]1CCC(=O)N1)C(C)C)C(=O)N2` the Activity (COS-7 [1]) was “Active” and the Activity [2] was “Active”.
With `CC(C)C[C@@H]1NC(=O)[C@H](CCCCN)NC(=O)[C@H](Cc2ccc(O)cc2)NC(=O)CNC(=O)[C@@H]2CSSC[C@H](NC1=O)C(=O)N[C@@H](Cc1cnc[nH]1)C(=O)N1CC[C@H](O)[C@H]1C(=O)N[C@H](C(=O)O)CSSC[C@H](NC(=O)[C@@H](NC(=O)CNC(=O)[C@H](CC(N)=O)NC(=O)[C@@H](N)CCc1ccccc1)C(C)C)C(=O)N2` the Activity (Rattus norvegicus [3]) was “Toxic” and the Activity (Rattus norvegicus [4]) was “Active”.
With `CC(C)C[C@@H]1NC(=O)[C@H](CCCCN)NC(=O)[C@H](Cc2ccc(O)cc2)NC(=O)CNC(=O)[C@@H]2CSSC[C@H](NC1=O)C(=O)N[C@@H](Cc1cnc[nH]1)C(=O)N[C@H](CCC(=O)O)C(=O)N[C@H](C(=O)O)CSSC[C@H](NC(=O)[C@@H](NC(=O)CNC(=O)[C@@H]1CCC(=O)N1)C(C)C)C(=O)N2` the Activity (COS-7 [1]) was “Active” and the Activity [2] was “Active”.
With `CC(C)C[C@@H]1NC(=O)[C@H](CCCCN)NC(=O)[C@H](Cc2ccc(O)cc2)NC(=O)CNC(=O)[C@@H]2CSSC[C@H](NC1=O)C(=O)N[C@@H](Cc1cnc[nH]1)C(=O)N[C@H](Cc1ccc(O)cc1)C(=O)N[C@H](C(=O)O)CSSC[C@H](NC(=O)[C@@H](NC(=O)CNC(=O)[C@@H]1CCC(=O)N1)C(C)C)C(=O)N2` the Activity (COS-7 [1]) was “Active” and the Activity [2] was “Active”.
With `CC(C)C[C@@H]1NC(=O)[C@H](CCCCN)NC(=O)[C@H](Cc2ccc(O)cc2)NC(=O)CNC(=O)[C@@H]2CSSC[C@H](NC1=O)C(=O)N[C@@H](Cc1cnc[nH]1)C(=O)N1CC[C@H](O)[C@H]1C(=O)N[C@H](C(=O)O)CSSC[C@H](NC(=O)[C@@H](NC(=O)CNC(=O)[C@H](N)CCCNC(=N)N)C(C)C)C(=O)N2` the Activity (Rattus norvegicus [3]) was “Toxic”.
In the case of `CC(C)C[C@@H]1NC(=O)[C@H](CCCCN)NC(=O)[C@H](Cc2ccc(O)cc2)NC(=O)CNC(=O)[C@@H]2CSSC[C@H](NC1=O)C(=O)N[C@@H](Cc1cnc[nH]1)C(=O)N1CC[C@H](O)[C@H]1C(=O)N[C@H](C(=O)O)CSSC[C@H](NC(=O)[C@@H](NC(=O)CNC(=O)[C@H](CC(N)=O)NC(=O)[C@@H](N)Cc1c[nH]c3ccccc13)C(C)C)C(=O)N2`, the Activity (Rattus norvegicus [3]) is reported as “Toxic”.
For `CC(C)C[C@@H]1NC(=O)[C@H](CCCCN)NC(=O)[C@H](Cc2ccc(O)cc2)NC(=O)CNC(=O)[C@@H]2CSSC[C@H](NC1=O)C(=O)N[C@@H](Cc1cnc[nH]1)C(=O)N[C@H](CCCCN)C(=O)N[C@H](C(=O)O)CSSC[C@H](NC(=O)[C@@H](NC(=O)CNC(=O)[C@@H]1CCC(=O)N1)C(C)C)C(=O)N2`, the Activity (COS-7 [1]) was “Active” and the Activity [2] was “Active”.
In the case of `CC(C)C[C@@H]1NC(=O)[C@H](CCCCN)NC(=O)[C@H](Cc2ccc(O)cc2)NC(=O)CNC(=O)[C@@H]2CSSC[C@H](NC1=O)C(=O)N[C@@H](Cc1cnc[nH]1)C(=O)N1CC[C@H](O)[C@H]1C(=O)N[C@H](C(=O)O)CSSC[C@H](NC(=O)[C@@H](NC(=O)CNC(=O)[C@@H]1CCC(=O)N1)C(C)C)C(=O)N2`, the pIC50 [5] is reported as 6.67, the IC50 [2] is reported as 182 nM and the Activity [6] is reported as “Active”. For the same compound, the Activity (Rattus norvegicus [3]) was “Toxic”, the Activity (Rattus norvegicus [7]) was “Active” and the logEC50 (COS-7 [8]) was -6.67. The logEC50 [9] was -6.74.
In the case of `CC(C)C[C@@H]1NC(=O)[C@H](CCCCN)NC(=O)[C@H](Cc2ccc(O)cc2)NC(=O)CNC(=O)[C@@H]2CSSC[C@H](NC1=O)C(=O)N[C@@H](Cc1cnc[nH]1)C(=O)N1CC[C@H](O)[C@H]1C(=O)N[C@H](C(=O)O)CSSC[C@H](NC(=O)[C@@H](NC(=O)CNC(=O)[C@H](N)CC(N)=O)C(C)C)C(=O)N2`, the Activity (Rattus norvegicus [3]) is reported as “Toxic”.
With `CC(C)C[C@@H]1NC(=O)[C@H](CCCCN)NC(=O)[C@H](Cc2ccc(O)cc2)NC(=O)CNC(=O)[C@@H]2CSSC[C@H](NC1=O)C(=O)N[C@@H](Cc1cnc[nH]1)C(=O)N1CC[C@H](O)[C@H]1C(=O)N[C@H](C(=O)O)CSSC[C@@H](NC(=O)[C@@H](NC(=O)CNC(=O)[C@@H]1CCC(=O)N1)C(C)C)C(=O)N2` the Activity [2] was “inactive”.
In the case of `CC(C)C[C@@H]1NC(=O)[C@H](CCCCN)NC(=O)[C@H](Cc2ccc(O)cc2)NC(=O)CNC(=O)[C@@H]2CSSC[C@H](NC1=O)C(=O)N[C@@H](Cc1cnc[nH]1)C(=O)N1CC[C@H](O)[C@H]1C(=O)N[C@@H](C(=O)O)CSSC[C@@H](NC(=O)[C@@H](NC(=O)CNC(=O)[C@@H]1CCC(=O)N1)C(C)C)C(=O)N2`, the Activity [2] is reported as “Active”.
In the case of `CCCC[C@H](N)C(=O)NCC(=O)N[C@H](C(=O)N[C@H]1CSSC[C@@H](C(=O)O)NC(=O)[C@@H]2[C@@H](O)CCN2C(=O)[C@H](Cc2cnc[nH]2)NC(=O)[C@@H]2CSSC[C@H](NC1=O)C(=O)NCC(=O)N[C@@H](Cc1ccc(O)cc1)C(=O)N[C@@H](CCCCN)C(=O)N[C@@H](CC(C)C)C(=O)N2)C(C)C`, the Activity (Rattus norvegicus [3]) is reported as “Toxic”.
